Bioassay records deposited in PubChem by Sanford-Burnham Center for Chemical Genomics.
A selection follows.
Apaf1 activ = activates human Apaf-1 apoptosome; hit rate 0.31% among 330,000; O14727; Apaf-1 apoptosome caspase-3 activation, DEVD-Rh110 fluorescence; hits give low values; AID 489031; activity change, negative = activation, % at 20 µM;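 active = activity change at or below -40% at 20 µM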
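Schedule: 30 min preincubation, 50 min reaction, room temperature / System: biochemical Apaf-1 apoptosome reconstitution / Medium: 20 mM HEPES pH 7.5 with CHAPS, BSA / Evaluation: Caspase-3 cleavage activity downstream of Apaf-1 activation / Detection: Caspase-3-released Rh110 fluorescence, 540 nm emission, 480 nm excitation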
Rh110 interf act = interferes with Rh110 fluorescence, flagging false Apaf-1 activators; shares compounds with Apaf1 activ; Rh110 fluorescence interference, quenched caspase reaction, Ex480/Em540; fluorescence interference (activity change), % at 20 µM, hits read low; 980 tested, under 10 active;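 active = mean activity change at or below -40% when tested at 20 µM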
Apaf-1 act conf = confirmation of human Apaf-1 activators; shares compounds with Apaf1 activ; reconstituted apoptosome caspase-3 activity, DEVD-Rh110 fluorescence; hits give low values; activity change, negative = activation, % at 20 µM; hit rate 5% among 980;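 active = mean activity change at or below -40%, meaning activation of 40% or more, at 20 µM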
Apaf1 act interf = Apaf-1 activator counter-screen fluorescence artifact; shares compounds with Apaf1 activ; fluorescence interference counterscreen, Apaf-1 activator assay; EC50, µM; 55 tested, under 10 active; AID 588592; call rule not given here
* hit, by the source's call.

Screening Cc1cccc(NC(=O)CCN2CCC(C)CC2)c1 returned Apaf1 activ -54*, Rh110 interf act 2 and Apaf-1 act conf 1.
For O=C(NCc1nc2ccccc2[nH]1)C1=C[C@H](c2ccccc2)C[C@H](OCc2ccc(CO)cc2)O1 the results were Apaf1 activ -127*, Rh110 interf act 5 and Apaf-1 act conf 27.
`N#C/C(=C\c1ccc(OCc2ccc(Cl)cc2)cc1)C(=O)Nc1cccc(C(=O)O)c1` gave Apaf1 activ -202*, Rh110 interf act 13, Apaf-1 act conf -71* and Apaf1 act interf >100.
`CNc1cc(C)c(C#N)c2nc3ccccc3n12` gave Apaf1 activ -58*, Rh110 interf act 7 and Apaf-1 act conf 3.
Screening CC(C)(C)c1ccc(C(=O)NNc2cc(N3CCCCC3)nc(N3CCCCC3)n2)cc1 returned Apaf1 activ 73.
For CC[C@]12c3[nH]c4ccc(Cl)cc4c3CCN1C(=O)[C@@H](CC(=O)NCC13CC4CC(CC(C4)C1)C3)C[C@@H]2C(=O)N1CCN(C(=O)c2ccco2)CC1 the results were Apaf1 activ 44.
Cc1sc2ncnc(N3CCC(C(=O)Nc4ccc(Cl)c(Cl)c4)CC3)c2c1C was read as Apaf1 activ 42.
`C=C(C)C(=O)Nc1cccc(C2=NOC3(C2)C[C@@H](C(N)=O)N(C(=O)CCCCC)C3)c1` (stereo partly drawn) gave Apaf1 activ -333*, Rh110 interf act 5, Apaf-1 act conf -121* and Apaf1 act interf >100.
Screening CC(C)C(=O)NC(c1cccs1)c1cc([N+](=O)[O-])c2cccnc2c1O (stereo not drawn) returned Apaf1 activ 68.
CC1CN(S(=O)(=O)c2cccc(C(=O)N(CCc3ccccc3)Cc3ccccc3)c2)CC(C)O1 (stereo not drawn) was read as Apaf1 activ 45.
Screening COc1ccc(-c2oc3ncnc(NCCN4CCOCC4)c3c2-c2ccc(OC)cc2)cc1 returned Apaf1 activ 42.
COc1ccc(C(CNC(=O)c2cccc(NS(=O)(=O)c3ccc(Br)cc3)c2)N(C)C)cc1 (stereo not drawn) was read as Apaf1 activ -143*, Rh110 interf act 7 and Apaf-1 act conf 11.
`CC(C(=O)NC(=O)NC1CCCCC1)N(C)CC(=O)Nc1ccc(F)c(F)c1F` (stereo not drawn) gave Apaf1 activ 46.
`CCOc1ccccc1N1CSC2=C(C#N)C(c3c(OC)ccc4ccccc34)CC(=O)N2C1` (stereo not drawn) gave Apaf1 activ 41.
`N#CC1(NC(=O)COC(=O)c2cc(O)c3ccccc3c2O)CCCCC1` gave Apaf1 activ 73.
Screening NC1=NC(c2ccc(Cl)cc2)C(C(=O)c2ccccc2)N1 (stereo not drawn) returned Apaf1 activ -470*, Rh110 interf act 3 and Apaf-1 act conf 15.
For c1ccc(-c2sc3ccccc3c2-c2ccc(OCCN3CCCC3)cc2)cc1 the results were Apaf1 activ 78.
`Cc1ccc(S(=O)(=O)N(C)C)cc1NC(=O)CSc1nc2ncc(Cl)cc2[nH]1` gave Apaf1 activ -111*, Rh110 interf act 3 and Apaf-1 act conf 19.
Screening C[C@]12CC[C@@H]3c4ccc(OS(=O)(=O)O)cc4CC[C@H]3[C@@H]1CCC2=O returned Apaf1 activ 6.
Screening COc1ccc(CN2CCC(C(=O)Nc3ccc(Oc4cccnc4)cc3)CC2)cc1 returned Apaf1 activ 58.
CCOC(=O)c1sc2nc3c(SCC(=O)O)cc(C(=O)c4ccccc4O)cn3c(=O)c2c1C was read as Apaf1 activ -189*, Rh110 interf act 6 and Apaf-1 act conf -24.
COC(=O)CCC(=O)OC1(C)C(=O)C=C2C=C(C3CC3)N(CCCCO)C=C2C1=O (stereo not drawn) was read as Apaf1 activ 64.
For O=C(CCN1CCN(C(c2ccccc2)c2ccccc2)CC1)N/N=C/c1ccc(O)cc1O the results were Apaf1 activ -236*, Rh110 interf act 8 and Apaf-1 act conf 14.
For Cc1ccc2cc(C(c3nnnn3CC3CCCO3)N3CCc4ccccc4C3)c(=O)[nH]c2c1 (stereo not drawn) the results were Apaf1 activ 87.
CCN(CC)CCN(C(=O)c1ccc(C(=O)c2ccccc2)cc1)c1nc2ccc(OC)cc2s1 was read as Apaf1 activ 44.
For CN(CC(=O)Nc1ccc2c(c1)OCCO2)S(=O)(=O)c1cccc2cccnc12 the results were Apaf1 activ -115*, Rh110 interf act 13 and Apaf-1 act conf 13.
Screening C#CCOCCOCCOCCNc1nc(N2CCN(C(=O)[C@H](Cc3ccc(O)cc3)n3cc([C@@H](N)C(C)CC)nn3)CC2)nc(N2CCN(C(=O)[C@H](Cc3cc4ccccc4[nH]3)n3cc([C@@H](N)CC(C)C)nn3)CC2)n1 (stereo partly drawn) returned Apaf1 activ 47.
`COCCCNC(=O)c1c(N)n(-c2cccc(S(N)(=O)=O)c2)c2nc3ccccc3nc12` gave Apaf1 activ 43.
Screening CC(C)(C)c1ccc(OCCOc2ccc(C(C)(C)C)cc2NC=O)c(NC=O)c1 returned Apaf1 activ 41.
For Cc1cccc(C(=O)NC2C(=O)NNC2c2ccc(Cl)cc2)c1 (stereo not drawn) the results were Apaf1 activ 54.
C#CCOCCOCCOCCNc1nc(N2CCN(C(=O)CCCCCCCCCCNC(=O)[C@H]([C@@H](C)CC)n3cc(CCCCN=C(N)N)nn3)CC2)nc(N2CCN(C(=O)CCCCCCCCCCNC(=O)[C@H](CO)n3cc(CCCCCN)nn3)CC2)n1 was read as Apaf1 activ 85.
`COc1ccc(Cl)cc1NC(=O)C(C)N1CCN(C/C=C/c2ccccc2)CC1` (stereo not drawn) gave Apaf1 activ 43.
`CCOC(=O)N=Nc1c2ccccc2c2nc3no[nH]c3nc12` gave Apaf1 activ 88.
CCCCCCCCCCC[N+](C)(C)CC/C=C1/c2ccccc2Sc2ccc(Cl)cc21 was read as Apaf1 activ 75.
For CC1CCCCN1S(=O)(=O)c1ccc(C(=O)N(CCCN(C)C)c2nc3ccc(Br)cc3s2)cc1 (stereo not drawn) the results were Apaf1 activ 67.
For CC1=NN(c2ccc(C)cc2C)C(=O)C1C(c1cccc(O)c1)C1C(=O)N(c2ccc(C)cc2C)N=C1C (stereo not drawn) the results were Apaf1 activ 85.
For OCc1cn(-c2ccc(Cl)cc2)nn1 the results were Apaf1 activ -56*, Rh110 interf act 8 and Apaf-1 act conf 12.
CCOCCCNc1nc2nc3ccc(C)cn3c(=O)c2cc1C(=O)NCC1CCCO1 (stereo not drawn) was read as Apaf1 activ -69*, Rh110 interf act -1 and Apaf-1 act conf 11.
`COc1cccc(C(c2c(C)[nH]n(-c3ccccc3)c2=O)c2c(C)[nH]n(-c3ccccc3)c2=O)c1OC` gave Apaf1 activ 97.
Screening CCOC(=O)c1ccc(N2CSC3=C(C#N)C(c4ccc(OC)cc4OC)CC(=O)N3C2)cc1 (stereo not drawn) returned Apaf1 activ 50.
Screening CSc1ccc(CN(C)C(=O)CSCC(=O)Nc2cc(C)on2)cc1 returned Apaf1 activ 48.
Cc1[nH]c2ccc(C(=O)NCC(C)(C)N3CCOCC3)cc2c1C was read as Apaf1 activ -519*, Rh110 interf act 0 and Apaf-1 act conf 8.
For N#Cc1c(N2CCCC(O)C2)nc(N)c2c(N)nc3c(c12)CC(=O)N3C12CC3CC(CC(C3)C1)C2 (stereo not drawn) the results were Apaf1 activ 98.
Screening CCSc1ncc(Cl)c(C(=O)Nc2ccc(S(=O)(=O)Nc3ncccn3)cc2)n1 returned Apaf1 activ -76*, Rh110 interf act 0 and Apaf-1 act conf 6.
